Assay results from different studies.
Compare with care: the assays were run in different laboratories. Converted amounts (≈) assume the structure as drawn.
Organism: Klebsiella pneumoniae

| Compound | test | system | conditions | quantity | value |
| --- | --- | --- | --- | --- | --- |
| Cc1[nH]c(C(=O)Nc2ccc(C(=O)NCC(=O)O)cc2N2CC[C@H](N)C2)c(Cl)c1Cl.Cl | microbial growth, broth dilution | ATCC700603 |  | MIC | > 32 µg/mL |
| CN(C)c1cc(NC(=O)CNC(C)(C)C)c(O)c2c1C[C@H]1C[C@H]3[C@H](N(C)C)C(O)=C(C(N)=O)C(=O)[C@@]3(O)C(O)=C1C2=O | microbial growth, broth dilution |  |  | MIC | 0.5 µg/mL |
| COc1cc(C=Nc2ccc(Cl)cc2Cl)ccc1O | microbial growth, disc diffusion |  | 2000 µg/mL, 24 h | inhibition zone | 15 mm |
| O=C(O)c1cn(C2CC2)c2cc(N3CCNCC3)c(F)cc2c1=O | microbial growth | ATCC700603 |  | MIC | 32 µM |
| CN[C@H](CC(C)C)C(=O)N[C@H]1C(=O)N[C@@H](CC(N)=O)C(=O)N[C@H]2C(=O)N[C@H]3C(=O)N[C@H](C(=O)N[C@H](C(=O)O)c4cc(O)cc(O)c4-c4cc3ccc4O)[C@H](O)c3ccc(c(Cl)c3)Oc3cc2cc(c3O[C@@H]2O[C@H](CO)[C@@H](O)[C@H](O)[C@H]2O[C@H]2C[C@](C)(N)[C@H](O)[C@H](C)O2)Oc2ccc(cc2Cl)[C@H]1O | microbial killing | ATCC27736 |  | MBC | 1000 µg/mL (≈ 690 µM) |
| Cl.N[C@H]1CCN(c2cc(C(=O)NCC(=O)O)ccc2NC(=O)c2cc(Br)c(Br)[nH]2)C1 | microbial growth, broth dilution | ATCC700603 |  | MIC | > 32 µg/mL |
| COc1cc(C=Nc2ccc([N+](=O)[O-])cc2)ccc1O | microbial growth, disc diffusion |  | 2000 µg/mL, 24 h | inhibition zone | 14.4 mm |
| CC(C)(O/N=C(\C(=O)N[C@@H]1C(=O)N2C(C(=O)[O-])=C(C[n+]3ccccc3)CS[C@H]12)c1csc(N)n1)C(=O)O | microbial growth, broth dilution |  | 20 h, clinical isolate | MIC | > 128 µg/mL |
| CCC(C)CCCC(=O)N[C@@H](CCN)C(=O)N[C@H](C(=O)N[C@@H](CCN)C(=O)N[C@H]1CCNC(=O)[C@H]([C@@H](C)O)NC(=O)[C@H](CCN)NC(=O)[C@H](CCN)NC(=O)[C@H](CC(C)C)NC(=O)[C@@H](CC(C)C)NC(=O)[C@H](CCN)NC1=O)[C@@H](C)O (stereo partly shown) | microbial growth, broth dilution |  |  | MIC | 0.5 µg/mL |
| Cc1[nH]c(C(=O)Nc2ccc(C(=O)NCC(=O)O)cc2N2CCNCC2)c(Cl)c1Cl.Cl | microbial growth, broth dilution | ATCC700603 |  | MIC | > 32 µg/mL |
| COc1cc(C=Nc2ccccc2Br)ccc1O | microbial growth, disc diffusion |  | 2000 µg/mL, 24 h | inhibition zone | 14.7 mm |
| C[C@@H](O)[C@H]1C(=O)N2C(C(=O)O)=C(SCCN=CN)C[C@H]12 | microbial growth, broth dilution |  | clinical isolate | MIC90 | 256 µg/mL (≈ 855 µM) |
| CC(C)(C)OC(=O)N1CCN(c2cc(C(=O)NCC(=O)O)ccc2NC(=O)c2cc(Br)c(Br)[nH]2)CC1 | microbial growth, broth dilution | ATCC700603 |  | MIC | > 32 µg/mL |
